B1: bovine trypsin (protein, UniProt P00760 24-246, looked up)
Serine protease 1: IVGGYTCGANTVPYQVSLNSGYHFCGGSLINSQWVVSAAHCYKSGIQVRLGEDNINVVEGNEQFISASKSIVHPSYNSNTLNNDIMLIKLKSAASLNSRVASISLPTSCASAGTQCLISGWGNTKSSGTSYPDVLKCLKAPILSDSSCKSAYPGQITSNMFCAGYLEGGKDSCQGDSGGPVVCSGKLQGIVSWGSGCAQKNKPGVYTKVCNYVSWIKQTIASN

Columns and labels:
[1] = system: HepG2 cells; assay: Cellular toxicity, MTT assay; format: cell-based, human; conditions: 2–128 μL fluorous solvent added to culture medium, 48 h
Method in brief: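 HepG2 cells seeded at 2000 cells/well and allowed to adhere overnight. Dispersant at 10 nM–1 mM in culture medium, or 2–128 μL fluorous solvent added to the medium, for 48 h. Serum-free medium served as the negative control and 20% DMSO in serum-free medium as the positive control. Then 0.5 mg/mL MTT in serum-free medium for 2 h, formazan dissolved in DMSO, A540 read. Viability was normalized between the two controls.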

[2] = system: bacteria; assay: Control bacterial viability; format: cell-based; conditions: component alone: PFOc mixed with bacterial media, or PD-7 added to PBS
[3] = Temperature-dependent circular dichroism; format: physicochemical
Method in brief: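 Proteins were either diluted in PBS or dispersed in PFOc with 1 mM dispersant. The aqueous samples were heated between 40 and 90 °C, with a CD spectrum taken at each temperature. The PFOc dispersions were heat-treated at 40, 55, 70 and 85 °C for 15 min each, then mixed with PBS to elute the protein before CD. Each condition was run in triplicate, and representative spectra were reported.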

[4] = dispersed in PFOc using PD-7, heated up to 85 °C

Molecule | toxicity toward human liver cells [1] | MIC / bacterial viability [2] | change in secondary structure on heating (CD) [3, 4] | change in secondary structure on heating (CD) ([3]; saline (PBS) control formulation, 40–85 °C)
FC(F)(F)C(F)(F)C(F)(F)C(F)(F)C(F)(F)C(F)(F)C(F)(F)C(F)(F)F [PFOc, perfluorooctane] | biocompatible | no MIC could be calculated |  | 
bovine serum albumin [BSA] |  |  | minimal changes in secondary structure | 
rabbit serum immunoglobulin [IgG] |  |  | minimal changes in secondary structure | 
β-galactosidase |  |  | minimal changes in secondary structure | 
B1 |  |  | minimal changes in secondary structure | minimal change in structure

— PMC11299136 (ACS Applied Materials & Interfaces, 2024)
